Assay results collected from several papers.
Protocols differ between the studies behind these lines.

CN1CCN(C2CCN(c3nccc4[nH]c(-c5cc(F)cc(F)c5)nc34)CC2)CC1
AUC(0-t) (BALB/c mouse, blood; oral, 20 mg/kg): 11.8 µM·h

C=CC(=O)N1CC2CC(n3nc(-c4ccc(C(=O)Nc5ccccn5)cc4)c4c(N)ncnc43)CC2C1 (stereo not drawn)
AUC(0-t) (SCID mouse, plasma; oral, 3 mg/kg): 588 ng·h/mL

CC[C@H](C)[C@@H]1NC(=O)[C@@](C)(NC(=O)[C@H](CCCNC(=N)N)NC(=O)[C@H](CC(C)C)NC(=O)[C@@H](NC(=O)[C@H](CCC(N)=O)NC(=O)[C@H](CC(C)C)NC(C)=O)[C@@H](C)O)CCCC=CCCC[C@@](C)(C(=O)N[C@@H](CC(C)C)C(=O)N[C@@H](Cc2ccc3ccccc3c2)C(N)=O)NC(=O)[C@H](CCCNC(=N)N)NC(=O)[C@H](CCC(N)=O)NC1=O
AUC(0-t) (male BALB/c mouse, plasma; intraperitoneal, 5 mg/kg): 102000 ng·h/mL

CNC(=O)c1cc(OC)cc2c(N3CCc4c(cc(Cn5ccnc5)cc4-c4cn(C)nc4C(F)(F)F)C3=O)ccnc12
AUC(0-t) (male CD-1 mouse, plasma; oral, 50 mg/kg): 144000 ng·h/mL

CN1CCN(CC2CCN(c3cncc4[nH]c(-c5cc(F)cc(F)c5)nc34)CC2)CC1
AUC(0-t) (mouse, blood; oral, 10 mg/kg): 3.57 µM·h

COc1ccc(C(O)COc2ccc(-c3csc(-c4ccc(OCC(O)c5ccc(OC)c(OC)c5)cc4)n3)cc2)cc1OC (stereo not drawn)
AUC(0-t) (C57BL/6 mouse, plasma; oral, 10 mg/kg): 10000 ng·h/mL

NS(=O)(=O)c1ccc(-c2cc(Nc3ccc(OC(F)(F)F)cc3)ncn2)cc1
AUC(0-t) (male BALB/c mouse, plasma; oral, 20 mg/kg): 9390 ng·h/mL

CN1CCN(c2nccc3nc(-c4ccc(F)c(F)c4)[nH]c23)CC1
AUC(0-t) (mouse, blood; intravenous, 2 mg/kg): 3.58 µM·h

COc1ccc2nccc(N3CCc4c(cc(Cn5ccnc5)cc4-c4cn(C)nc4C(F)(F)F)C3=O)c2c1
AUC(0-t) (male CD-1 mouse, plasma; oral, 50 mg/kg): 33800 ng·h/mL

Cc1nc2ccc(F)cc2n1-c1nc(N)c(F)c(Nc2ccc(C(F)(F)F)cc2)n1
AUC(0-t) (nude mouse, plasma; oral, 10 mg/kg): 19300 ng·h/mL

COc1cc(OC)c2nccc(N3CCc4c(cc(Cn5ccnc5)cc4-c4cn(C)nc4C(F)(F)F)C3=O)c2c1
AUC(0-t) (male CD-1 mouse, plasma; intravenous, 3 mg/kg): 803 ng·h/mL

CCOC(=O)c1sc(Nc2ncccn2)nc1-c1ccccn1
AUC(0-t) (male CD-1 mouse, plasma; oral, 10 mg/kg): 195 ng·h/mL

CC(C)(C)c1cc(NC(=O)Nc2ccc(Oc3ccnc4[nH]c(=O)cnc34)cc2F)n(-c2ccccc2)n1
AUC(0-t) (BALB/c mouse, plasma; oral, 10 mg/kg): 416 µM·h

CCc1cc(C(=O)NC)c2nccc(N3CCc4c(cc(Cn5ccnc5)cc4-c4cn(C)nc4C(F)(F)F)C3=O)c2c1
AUC(0-t) (male CD-1 mouse, plasma; oral, 150 mg/kg): 527000 ng·h/mL

COc1nc(-c2cc(C)c(N[C@@H](C)c3cc(F)cc(F)c3)nn2)ccc1-n1cnc(C)c1
AUC(0-t) (male CD-1 mouse, plasma; oral, 5 mg/kg, single dose): 9560 ng·h/mL

CNC(=O)c1cc(Oc2ccc(NC(=O)Nc3ccc(Cl)c(C(F)(F)F)c3)c(F)c2)ccn1
AUC(0-t) (male mouse, plasma; oral, 10 mg/kg, single dose): 18000 ng·h/mL

Cc1ccc(NC(=O)c2ccc(CN3CCN(C)CC3)cc2)cc1Nc1nccc(-c2cncc(-c3oncc3C)c2)n1
AUC(0-t) (male C57BL/6 mouse, brain; oral, 100 mg/kg/day): 1170 ng·h/mL

C[C@H](NC(=O)C(C)(C)Oc1ccc(C(F)(F)F)cn1)[C@@H](Cc1ccc(Cl)cc1)c1cccc(C#N)c1
AUC(0-t) (mouse, plasma; oral, 6 µmol/kg, single dose): 5.3 µM·h
